Measurements: publication PMC8416298 (European Journal of Medicinal Chemistry, 2021)
Where two headings read alike, the source gives them in different places.

What was measured:
[1] = tested on: SARS-CoV-2/NL/2020; assay: Plaque reduction assay; format: cell-based; conditions: for dose-dependent inhibitory activity: any of the tested SARS-CoV-2 strains, up to 50 μM
[2] = tested on: MRC-5 cells; assay: MTT cell viability assay in MRC-5 cells; format: cell-based, human; conditions: in words
Procedure, shortened: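 Human fibroblast MRC-5 cells exposed to test compound for 72 h; viability read by MTT (3-(4,5-dimethylthiazol-2-yl)-2,5-diphenyl tetrazolium bromide) assay. CC50 taken as the compound concentration that inhibits cell viability by 50%.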

[3] = tested on: HCoV-229E; assay: microbe, parasite or virus in culture; format: cell-based; conditions: Human coronavirus 229E, MRC5, read-out: EC50 (CI)
[4] = tested on: CCoV; conditions: dog, po, 1 mg/kg; cited from earlier work
[5] = tested on: SARS-CoV-2; conditions: virus yield reduction assay, 48 h, infected Vero E6 cells; cited from earlier work
[6] = tested on: SARS-CoV-2; conditions: 4-day cytopathic effect protection assay, Vero E6 cells; cited from earlier work
[7] = tested on: human prostaglandin E synthase type 2 (PGES-2); conditions: cited from earlier work

Which dose-dependent inhibitory activity [1] does the source give for COc1ccc2c(c1)c(CC(=O)NCCCCC(=O)N[C@H](C(=O)N1C[C@H](O)C[C@H]1C(=O)N[C@@H](C)c1ccc(-c3scnc3C)cc1)C(C)(C)C)c(C)n2C(=O)c1ccc(Cl)cc1 [Compound 2, (2S,4R)-1-((S)-2-(5-(2-(1-(4-chlorobenzoyl)-5-methoxy-2-methyl-1H-indol-3-yl)acetamido)pentanamido)-3,3-dimethylbutanoyl)-4-hydroxy-N-((S)-1-(4-(4-methylthiazol-5-yl)phenyl)ethyl)pyrrolidine-2-carboxamide] here?
The dose-dependent inhibitory activity was “did not show dose-dependent inhibitory activity”.

With COc1ccc2c(c1)c(CC(=O)NCCCCCCC(=O)N[C@H](C(=O)N1C[C@H](O)C[C@H]1C(=O)N[C@@H](C)c1ccc(-c3scnc3C)cc1)C(C)(C)C)c(C)n2C(=O)c1ccc(Cl)cc1 [Compound 3, (2S,4R)-1-((S)-2-(7-(2-(1-(4-chlorobenzoyl)-5-methoxy-2-methyl-1H-indol-3-yl)acetamido)heptanamido)-3,3-dimethylbutanoyl)-4-hydroxy-N-((S)-1-(4-(4-methylthiazol-5-yl)phenyl)ethyl)pyrrolidine-2-carboxamide] as the compound, how does the cytotoxicity [2] read?
Its cytotoxicity is “did not show significant cytotoxicity”.

For COc1ccc2c(c1)c(CC(=O)NCCOCCOCC(=O)N[C@H](C(=O)N1C[C@H](O)C[C@H]1C(=O)N[C@@H](C)c1ccc(-c3scnc3C)cc1)C(C)(C)C)c(C)n2C(=O)c1ccc(Cl)cc1 [Compound 4, (2S,4R)-1-((S)-2-(tert-butyl)-14-(1-(4-chlorobenzoyl)-5-methoxy-2-methyl-1H-indol-3-yl)-4,13-dioxo-6,9-dioxa-3,12-diazatetradecanoyl)-4-hydroxy-N-((S)-1-(4-(4-methylthiazol-5-yl)phenyl)ethyl)pyrrolidine-2-carboxamide], which dose-dependent inhibitory activity [1] is on record?
The dose-dependent inhibitory activity was “did not show dose-dependent inhibitory activity”.

What about the “activity in PRA” value ([1]; in words) of the same compound?
Its value is “not active”.

For COc1ccc2c(c1)c(CC(=O)NCCN1CCN(C(=O)CCC(=O)N[C@H](C(=O)N3C[C@H](O)C[C@H]3C(=O)N[C@@H](C)c3ccc(-c4scnc4C)cc3)C(C)(C)C)CC1)c(C)n2C(=O)c1ccc(Cl)cc1 [Compound 5, (2S,4R)-1-((S)-2-(4-(4-(2-(2-(1-(4-chlorobenzoyl)-5-methoxy-2-methyl-1H-indol-3-yl)acetamido)ethyl)piperazin-1-yl)-4-oxobutanamido)-3,3-dimethylbutanoyl)-4-hydroxy-N-((S)-1-(4-(4-methylthiazol-5-yl)phenyl)ethyl)pyrrolidine-2-carboxamide], which cytotoxicity [2] is on record?
Its cytotoxicity is “did not show significant cytotoxicity”.

What about the EC50 [3] of the same compound?
Its EC50 is 3.4 µM.

For COc1ccc2c(c1)c(CC(=O)O)c(C)n2C(=O)c1ccc(Cl)cc1 [INM, Indomethacin], which “in vivo antiviral efficacy” value [4] is on record?
The value was “in vivo antiviral efficacy”.

And the EC50 [5]?
Its EC50 is 100 µM.

And the EC50 [6]?
The EC50 was > 400 µM.

What about the PGES-2 inhibition [7] of the same compound?
Its PGES-2 inhibition is “low nanomolar range”.
